Measurements reported in ChEMBL document CHEMBL1121721 (J Med Chem, 1981).

How the values were obtained:
Mu-type opioid receptor = Mu-type opioid receptor (Cavia porcellus, UniProt P97266); assay: Inhibitory potency against Opioid receptor mu 1 in longitudinal muscle preparation of guinea pig ileum; format: tissue-based
Method in brief: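 Guinea pig ileum was electrically stimulated to contract, and inhibition was measured at six concentrations per compound, with six to eight assays each. Methionine-enkephalin served as the internal standard in every assay. IC50 was obtained by regression analysis.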

Mus musculus [1] = assay: Analgesic activity of compound (1.98 nM) in mice after icv administration; format: functional
Method in brief: (§1)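 Swiss mice (20–22 g) got icv injections of compound freshly dissolved in saline, in a constant 5 μL. Hind-paw lick latency on a 65 ± 1 °C hot plate was read 15 min after injection. Animals with control latency above 9 s were rejected. Values are mean ± SEM, with n per group.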

Mus musculus [2] = species on record: Mus musculus; assay: Relative potency of compound verses morphine for analgesic activity in mice; format: functional
[3] = molecular target: Delta-type opioid receptor (Mus musculus, UniProt P32300); assay: Inhibitory potency against delta Opioid receptor delta 1 in longitudinal muscle preparation of mouse vas deferens
Delta-type opioid receptor, sequence (P32300 whole entry): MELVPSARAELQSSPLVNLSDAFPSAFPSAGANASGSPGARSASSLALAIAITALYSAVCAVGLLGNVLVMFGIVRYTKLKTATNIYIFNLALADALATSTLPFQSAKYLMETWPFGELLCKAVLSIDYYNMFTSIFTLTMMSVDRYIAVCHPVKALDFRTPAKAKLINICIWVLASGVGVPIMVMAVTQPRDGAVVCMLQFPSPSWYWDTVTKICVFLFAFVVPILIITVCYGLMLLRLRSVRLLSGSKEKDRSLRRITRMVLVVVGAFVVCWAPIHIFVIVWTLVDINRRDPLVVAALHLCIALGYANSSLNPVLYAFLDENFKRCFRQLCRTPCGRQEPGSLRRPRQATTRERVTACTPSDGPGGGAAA

[4] = Ratio of IC50 evaluated in GPI to MVD; format: functional
Method in brief: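 IC50 values were determined on electrically stimulated guinea pig ileum and on mouse vas deferens. Each used six concentrations with six to eight assays each, methionine-enkephalin as internal standard, and regression analysis. The ratio is GPI IC50 over MVD IC50.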

Mus musculus [5] = assay: Analgesic activity of compound (1.46+diprenorphine) in mice after icv administration; format: functional
Method in brief: (§2)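 Swiss mice (20–22 g) got naloxone 1 mg/kg sc or diprenorphine 0.5 mg/kg sc 15 min before icv compound, given in saline in a constant 5 μL. Hind-paw lick latency on a 65 ± 1 °C hot plate was read 15 min after icv injection. Mice with control latency over 9 s were excluded. Values are mean ± SEM, with n.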

Mus musculus [6] = assay: Analgesic activity of compound (1.46+naloxone) in mice after icv administration; format: functional; method in brief: as §2
Mus musculus [7] = assay: Analgesic activity of compound (1.46 nM) in mice after icv administration; format: functional; method in brief: as §1
Mus musculus [8] = assay: Analgesic activity of compound (2.66 nM) in mice after icv administration; format: functional; method in brief: as §1
Mus musculus [9] = assay: Analgesic activity of compound (1.45 nM) in mice after icv administration; format: functional; method in brief: as §1
Mus musculus [10] = assay: Analgesic activity of compound (1.48 nM) in mice after icv administration; format: functional; method in brief: as §1

Mu-type opioid receptor, sequence (P97266 whole entry): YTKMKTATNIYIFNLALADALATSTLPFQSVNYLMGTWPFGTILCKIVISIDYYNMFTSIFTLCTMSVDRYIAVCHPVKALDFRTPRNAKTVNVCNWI

Row | Compound | IC50 (Mu-type opioid receptor) [nM] | Relative potency (Mus musculus [2]) | IC50 [3] [nM] | Ratio [4] | also measured
1 | CSCC[C@H](NC(=O)[C@H](Cc1ccccc1)NC(=O)CNC(=O)CNC(=O)[C@@H](N)Cc1ccc(O)cc1)C(=O)O | 200 | – | – | – | –
2 | CC(C)CC(C)NC(=O)CNC(=O)[C@H](C)NC(=O)[C@@H](N)Cc1ccc(O)cc1 (stereo not given in full) | 182 | 1 | 1220 | 0.15 | Hind-paw lick latency time (Mus musculus [1]): 25 s
3 | CC(C)C[C@H](NC(=O)[C@H](Cc1ccccc1)NC(=O)CNC(=O)[C@H](CO)NC(=O)[C@@H](N)Cc1ccc(O)cc1)C(=O)N[C@H](C(=O)O)[C@@H](C)O | 360 | – | – | – | Hind-paw lick latency time (Mus musculus [5]): 6.6 s; Hind-paw lick latency time (Mus musculus [6]): 10.5 s; Hind-paw lick latency time (Mus musculus [7]): 32.6 s
4 | C[C@H](NC(=O)[C@@H](N)Cc1ccc(O)cc1)C(=O)NCC(=O)N(C)[C@@H](Cc1ccccc1)C(=O)N[C@@H](CC[S+](C)[O-])C(=O)O (stereo not given in full) | 7.2 | >100 | 15.7 | 0.46 | –
5 | CC(C)C[C@@H](NC(=O)[C@H](Cc1ccccc1)NC(=O)CNC(=O)[C@@H](C)NC(=O)[C@@H](N)Cc1ccc(O)cc1)C(=O)O [DADLE] | 47.8 | – | – | – | –
6 | CN1CC[C@]23c4c5ccc(O)c4O[C@H]2[C@@H](O)C=C[C@H]3[C@H]1C5 [MORPHINE] | – | – | – | – | Hind-paw lick latency time (Mus musculus [8]): 25.2 s
7 | H-YAGFMT-OH | 240 | 2 | 1.09 | 220 | Hind-paw lick latency time (Mus musculus [9]): 29.3 s
8 | H-YGGFMT-OH | 380 | >0.1 | 6.1 | 62 | Hind-paw lick latency time (Mus musculus [10]): 6.5 s
9 | H-YMGFP-NH2 | 21.9 | 25 | 23.1 | 0.95 | –
